Assays:
Assay type in all cases: ADME, organism-based
Blood [1] = assay: Cmax in F344 rat blood assessed as total compound-derived radioactivity per gram of tissue at 5 mg/kg, iv administered as single bolus dose […]; design: dose 5 mg/kg, route intravenous; conditions: in vivo
Method in brief: (§1)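 Same F344 study: single 5 mg/kg IV [¹⁴C]anidulafungin given over about 5 min. Total drug-derived radioactivity (parent plus metabolites) counted by liquid scintillation, in […]. Noncompartmental analysis of the composite mean profile.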

Liver [2] = assay: AUC (0 to 24 hrs) in F344 rat liver assessed as total compound-derived radioactivity per gram of tissue at 5 mg/kg, iv administered as single bolus dose […]; design: time < 24 hr, dose 5 mg/kg, route intravenous; conditions: in vivo; method in brief: as §1
Kidney = assay: Drug level in Long Evans rat kidney assessed as high disposition of radioactivity per gram of tissue at 5 mg/kg, iv administered as single bolus dose measured 6 hrs postdose by autoradiography; design: dose 5 mg/kg, route intravenous; conditions: in vivo
Method in brief: (§2)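 Male pigmented Long Evans (HsdBlu:LE) rats, 7.5 weeks old, 202 to 217 g, single iv [¹⁴C]anidulafungin; one rat per sampling time. Euthanized by isoflurane and cardiac-puncture exsanguination. Sagittal whole-body sections quantified by phosphorimaging autoradiography, single samples corrected for section thickness across multiple sections per tissue. Concentrations (μg eq/g drug-derived radioactivity) interpolated from least-squares standard curves per scan.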

Cerebrospinal fluid [3] = assay: Drug level in Long Evans rat cerebrospinal fluid assessed as radioactivity per gram of tissue at 5 mg/kg, iv administered as single bolus dose measured 6 hrs postdose by autoradiography; design: dose 5 mg/kg, route intravenous; conditions: in vivo; method in brief: as §2
Lung [4] = assay: Tmax in F344 rat lung assessed as total compound-derived radioactivity at 5 mg/kg, iv administered as single bolus dose […]; design: dose 5 mg/kg, route intravenous; conditions: in vivo
Method in brief: (§3)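 Male F344 rats, 10 to 11 weeks old and 223.6 to 243.8 g, got one iv dose of [14C]anidulafungin at 5 mg/kg over about 5 min. Blood, CSF, kidney, liver, lung, quadriceps, spleen and skin were sampled predose and at 0.083 to 72 h, 3 rats per time. Total radioactivity (parent plus metabolites) was measured by liquid scintillation counting. Parameters were noncompartmental, from a composite mean profile.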

Plasma = assay: Tmax in F344 rat plasma assessed as total compound-derived radioactivity at 5 mg/kg, iv administered as single bolus dose […]; design: dose 5 mg/kg, route intravenous; conditions: in vivo; method in brief: as §3
Liver [5] = assay: Drug level in Long Evans rat liver assessed as low disposition of radioactivity per gram of tissue at 5 mg/kg, iv administered as single bolus dose measured 24 hrs postdose by autoradiography; design: dose 5 mg/kg, route intravenous; conditions: in vivo; method in brief: as §2
Liver [6] = assay: AUC (0 to infinity) in F344 rat liver assessed as total compound-derived radioactivity per gram of tissue at 5 mg/kg, iv administered as single bolus dose […]; design: time infinity, dose 5 mg/kg, route intravenous; conditions: in vivo; method in brief: as §1
Cerebrum = assay: Drug level in Long Evans rat cerebrum assessed as radioactivity per gram of tissue at 5 mg/kg, iv administered as single bolus dose measured 72 hrs postdose by autoradiography; design: dose 5 mg/kg, route intravenous; conditions: in vivo; method in brief: as §2
Lung [7] = assay: Drug level in Long Evans rat lung assessed as radioactivity per gram of tissue at 5 mg/kg, iv administered as single bolus dose measured 24 hrs postdose by autoradiography; design: dose 5 mg/kg, route intravenous; conditions: in vivo; method in brief: as §2
Blood [8] = assay: AUC (0 to 24 hrs) in F344 rat blood assessed as total compound-derived radioactivity per gram of tissue at 5 mg/kg, iv administered as single bolus dose […]; design: time < 24 hr, dose 5 mg/kg, route intravenous; conditions: in vivo; method in brief: as §1
Muscle tissue [9] = assay: Drug level in Long Evans rat muscle assessed as radioactivity per gram of tissue at 5 mg/kg, iv administered as single bolus dose measured 12 hrs postdose by autoradiography; design: dose 5 mg/kg, route intravenous; conditions: in vivo; method in brief: as §2
[10] = Drug level in Long Evans rat eye assessed as radioactivity per gram of tissue at 5 mg/kg, iv administered as single bolus dose measured 168 hrs postdose by autoradiography; design: dose 5 mg/kg, route intravenous; conditions: in vivo; method in brief: as §2
[11] = Cmax in F344 rat liver at 5 mg/kg, iv administered as single bolus dose after 5 min by HPLC method; design: dose 5 mg/kg, route intravenous
Method in brief: (§4)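 Male F344 rats, 10–11 weeks, 223.6–243.8 g, given one IV dose of [¹⁴C]anidulafungin, 5 mg/kg, over about 5 min. Tissues and blood sampled at 0.083–72 h (n = 3 rats per time). Parent drug measured by HPLC; LLOQ/ULOQ were 20/5,120 ng/ml for plasma and 220/56,320 ng/g for tissue. Noncompartmental parameters taken from the composite mean profile.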

Muscle tissue [12] = assay: Drug level in Long Evans rat muscle assessed as radioactivity per gram of tissue at 5 mg/kg, iv administered as single bolus dose measured 6 hrs postdose by autoradiography; design: dose 5 mg/kg, route intravenous; conditions: in vivo
Method in brief: (§5)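 Male pigmented Long Evans (HsdBlu:LE) rats, 7.5 weeks old and 202 to 217 g, got a single iv dose of [14C]anidulafungin at 5 mg/kg. One rat per time point (0.5, 6, 12, 24, 72, 168 h) was euthanised by isoflurane and cardiac-puncture exsanguination. Sagittal whole-body sections were quantified by phosphorimaging. Samples were thickness-corrected, and concentrations (μg eq/g) were interpolated from least-squares standard curves.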

Zone of skin [13] = assay: AUC (0 to infinity) in F344 rat skin assessed as total compound-derived radioactivity per gram of tissue at 5 mg/kg, iv administered as single bolus dose […]; design: time infinity, dose 5 mg/kg, route intravenous; conditions: in vivo; method in brief: as §1
Lung [14] = assay: Drug level in Long Evans rat lung assessed as radioactivity per gram of tissue at 5 mg/kg, iv administered as single bolus dose measured 6 hrs postdose by autoradiography; design: dose 5 mg/kg, route intravenous; conditions: in vivo; method in brief: as §2
Zone of skin [15] = assay: AUC (0 to 24 hrs) in F344 rat skin assessed as total compound-derived radioactivity per gram of tissue at 5 mg/kg, iv administered as single bolus dose […]; design: time < 24 hr, dose 5 mg/kg, route intravenous; conditions: in vivo; method in brief: as §1
Cerebrospinal fluid [16] = assay: Drug level in Long Evans rat cerebrospinal fluid assessed as radioactivity per gram of tissue at 5 mg/kg, iv administered as single bolus dose measured 168 hrs postdose by autoradiography; design: dose 5 mg/kg, route intravenous; conditions: in vivo; method in brief: as §2
Lung [17] = assay: AUC (0 to infinity) in F344 rat lung assessed as total compound-derived radioactivity per gram of tissue at 5 mg/kg, iv administered as single bolus dose […]; design: dose 5 mg/kg, route intravenous, time infinity; conditions: in vivo; method in brief: as §1
Liver [18] = assay: Half life in F344 rat liver assessed as total compound-derived radioactivity at 5 mg/kg, iv administered as single bolus dose […]; design: dose 5 mg/kg, route intravenous; conditions: in vivo; method in brief: as §3
Liver [19] = assay: Drug level in Long Evans rat liver assessed as high disposition of radioactivity per gram of tissue at 5 mg/kg, iv administered as single bolus dose measured 168 hrs postdose by autoradiography; design: dose 5 mg/kg, route intravenous; conditions: in vivo; method in brief: as §2
Spleen = assay: Drug level in Long Evans rat spleen assessed as radioactivity per gram of tissue at 5 mg/kg, iv administered as single bolus dose measured 0.5 hrs postdose by autoradiography; design: dose 5 mg/kg, route intravenous; conditions: in vivo; method in brief: as §5
[20] = Cmax in F344 rat spleen at 5 mg/kg, iv administered as single bolus dose after 30 min by HPLC method; design: dose 5 mg/kg, route intravenous; method in brief: as §4
Blood [21] = assay: Drug level in Long Evans rat blood assessed as radioactivity per gram of tissue at 5 mg/kg, iv administered as single bolus dose measured 24 hrs postdose by autoradiography; design: dose 5 mg/kg, route intravenous; conditions: in vivo; method in brief: as §2
[22] = Tmax in F344 rat kidney at 5 mg/kg, iv administered as single bolus dose by HPLC method; design: dose 5 mg/kg, route intravenous
Method in brief: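 F344 males, 10 to 11 weeks old and 223.6 to 243.8 g, got a single 5 mg/kg iv dose of [14C]anidulafungin over about 5 min. Plasma and tissues were collected predose and at 0.083 to 72 h, n = 3 per time point. Parent drug was quantified by HPLC-UV, with LLOQ/ULOQ of 20/5,120 ng/ml in plasma and 220/56,320 ng/g in tissue. Noncompartmental parameters came from a composite mean concentration-time profile.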

`CCCCCOc1ccc(-c2ccc(-c3ccc([14C](=O)N[C@H]4C[C@@H](O)[C@@H](O)NC(=O)[C@@H]5[C@@H](O)[C@@H](C)CN5C(=O)[C@H]([C@@H](C)O)NC(=O)[C@H]([C@H](O)[C@@H](O)c5ccc(O)cc5)NC(=O)[C@@H]5C[C@@H](O)CN5C(=O)[C@H]([C@@H](C)O)NC4=O)cc3)cc2)cc1` [14C-ANIDULAFUNGIN] gave a Cmax (Blood [1]) of 14.78 ugequiv/g, an AUC (Liver [2]) of 1346.94 ugequiv.hr/g and a Drug uptake (Kidney) of 20.66 ugequiv. For the same compound, the Drug uptake (Cerebrospinal fluid [3]) was 5.54 ugequiv, the Tmax (Lung [4]) was 4.98 min and the Tmax (Plasma) was 4.98 min. For the same compound, the Drug uptake (Liver [5]) was 14.7 ugequiv, the AUC (Liver [6]) was 2656.38 ugequiv.hr/g and the Drug uptake (Cerebrum) was 0.47 ugequiv. The Drug uptake (Lung [7]) was 8.05 ugequiv, the AUC (Blood [8]) was 203.14 ugequiv.hr/g and the Drug uptake (Muscle tissue [9]) was 1.39 ugequiv. It also gave a Drug uptake [10] of 0.6 ugequiv, a Cmax [11] of 15900 ng/g and a Drug uptake (Muscle tissue [12]) of 2.53 ugequiv. For the same compound, the AUC (Zone of skin [13]) was 326.92 ugequiv.hr/g, the Drug uptake (Lung [14]) was 22.88 ugequiv and the AUC (Zone of skin [15]) was 190.73 ugequiv.hr/g. For the same compound, the Drug uptake (Cerebrospinal fluid [16]) was 2.18 ugequiv, the AUC (Lung [17]) was 1341.95 ugequiv.hr/g and the t1/2 (Liver [18]) was 69.2 h. The Drug uptake (Liver [19]) was 4.27 ugequiv, the Drug uptake (Spleen) was 20.67 ugequiv and the Cmax [20] was 24200 ng/g. It also gave a Drug uptake (Blood [21]) of 2.27 ugequiv and a Tmax [22] of 30 min.
